MC4R antagonist = human MC4R antagonism in cAMP assay. MC4R-expressing cells, MTII-stimulated cAMP, LANCE TR-FRET. inhibition, % at 6.5 µM. 0.48% of 360,000 active. AID 540295;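 active = inhibition above its plate's cutoff, the mean of tested wells on that plate plus 3 SD, cut at about 29% in these data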;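 note: 0% = Melanotan II alone and 100% = Melanotan II plus saturating MCL0020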
Target sequence (P32245 whole entry, looked up): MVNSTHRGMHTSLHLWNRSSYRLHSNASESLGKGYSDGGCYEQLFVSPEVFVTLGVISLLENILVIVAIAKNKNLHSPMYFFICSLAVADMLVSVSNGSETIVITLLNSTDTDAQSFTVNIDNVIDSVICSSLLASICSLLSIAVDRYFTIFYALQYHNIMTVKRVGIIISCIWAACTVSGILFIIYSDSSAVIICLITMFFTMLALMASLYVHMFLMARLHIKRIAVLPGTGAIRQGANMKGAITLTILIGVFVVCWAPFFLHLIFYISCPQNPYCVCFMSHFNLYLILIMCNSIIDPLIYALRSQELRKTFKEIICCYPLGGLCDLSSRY
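Material – human MC4R-expressing U2OS cells · Repeats – no replicates · Detection – TR-FRET with Eu-cAMP and labeled anti-cAMP, 671 nm · Times – compound 30 min, challenge 1 h, detection 1 h · Compound – single nominal compound dose of 6.5 µM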
MC4R ag barr = human MC4R agonism via beta-arrestin; P32245; U2OS MC4R beta-arrestin complementation, luminescence; percent of melanotan II response, DMSO zero; activation, % at 8.9 µM; 0.98% of 360,000 active;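 active = activation above a per-plate cutoff, the mean activation of sample wells on that plate plus 3 SD, cut at about 8% in these data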
SMARCA2 act = activators of SMARCA2 function; AID 652017; MG213 cells, MMTV-luciferase reporter, dexamethasone, overnight; activation, % at 9.1 µM; 1% of 370,000 active; in the data active = activation above about 7.8%;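 note: 0% = vehicle wells and 100% = reference activator wells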
ATG4B inhibitor = blocks human ATG4B protease cleavage of LC3 substrate; Q9Y4P1; ATG4B cleavage of LC3-PLA2, NBD-HPC fluorescence, 1 h; inhibition, % at 8.33 µM; 0.51% of 340,000 active; in the data active = inhibition above about 40%
MPTP inh = permeability transition pore inhibition. AID 602449. 1.4% of 360,000 active. inhibition, % at 10 µM. isolated mouse mitochondria, Ca2+ swelling absorbance, 30 min;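 active = inhibition of 50% or more, scaled per plate between neutral and stimulator controls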;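 note: 0% = DMSO wells given calcium and 100% = 1 mM EGTA wells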
SMARCA2 act conf = SMARCA2 activation, confirmation screen | MG213 cells, MMTV-luciferase with dexamethasone, luminescence, overnight; MG213 cells expressing E1A, Rb sequestered; DMSO wells 0%, reference activator 100% | shares compounds with SMARCA2 act | 30% of 3,500 active | activation, % at 9.1 µM;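 active = activation above its plate's cutoff, the mean activation of tested wells plus 3 SD, cut at about 7.9% in these data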
GAL4-VP16 Luc = counter-screen for SMARCA2 activators: GAL4-VP16 luciferase reporter activation; shares compounds with SMARCA2 act; HEK293 GAL4-VP16 pG5luc reporter, luciferase luminescence; scaled: DMSO wells 0%, SAHA wells 100%; activation, % at 9.1 µM; 41% of 3,500 active;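 active = activation above the solvent-only control well mean plus 3 SD, averaged across control plates, cut at about 5.2% in these data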
* = called active by the depositor; nt = not tested or not shown. The list is not random: actives were taken first. Their share in the collection is about 4.1%.

SMILES	MC4R antagonist	MC4R ag barr	SMARCA2 act	ATG4B inhibitor	MPTP inh	SMARCA2 act conf	GAL4-VP16 Luc
N#CCn1cnc2sc(-c3ccccc3)cc2c1=O	20	-2	9.1*	1	-3	11*	1
Cc1ccc(S(=O)(=O)N(C)Cc2ccc(C(=O)N/N=C3\CC(=O)CC(C)(C)C3)cc2)cc1	10	-5	10*	-3	2	-1	0
COC(=O)C1=CC(=O)C=C(OC)[C@@]12Oc1cc(C)cc(OC)c1C2=O	nt	nt	-13	nt	nt	nt	nt
C[C@@H]1O[C@@H](n2c3ccc(Cl)cc3c3ccc4c5cc(Cl)ccc5[nH]c4c32)[C@H](O)[C@H](O)[C@H]1O	nt	nt	-4	nt	nt	nt	nt
CCCCOCCCNC(=O)C[C@@H]1C[C@@]2(C(=O)OC)CCCCC=C2N(Cc2cccc3ccccc23)C1=O	nt	nt	-6	nt	-1	nt	nt
O=C(Cc1cccs1)Nc1ccc(NC(=O)c2ccco2)cc1	3	-1	12*	2	0	6	7.9*
COCc1cc(C)nc(N/N=C/c2ccc(Cl)c(Cl)c2)c1C#N	1	0	8.3*	7	-3	-2	0
C=CCN1C(=O)[C@@H](CC(=O)NCCCN2CCCC2=O)[C@]2(C(=O)OC)CCCCC=C12	nt	nt	8.7*	nt	nt	-1	-2
C/C(=N/NC(=O)c1ccc2c(c1)OCO2)c1ccc(NC(=O)c2ccc(F)cc2)cc1	0	-4	8.3*	-3	0	6	7.2*
O=C(C1CCCN1S(=O)(=O)c1cccc2ccccc12)N1CCN(c2ccccc2)CC1 (stereo unspecified)	nt	nt	0	nt	nt	nt	nt
Cc1csc(NC(=O)c2nc3nccc(C)n3n2)n1	5	1	8.6*	8	0	4	4
CS(=O)(=O)N(CC(=O)N1CCCCCC1)c1ccc2c(c1)OCCO2	11	1	8.0*	-1	1	-3	1
COc1ccc(OC)c(C(=O)CSc2nnc(SCc3cccc4ccccc34)s2)c1	nt	nt	1	nt	nt	nt	nt
O=C(O)c1ccccc1C1Nc2ccccc2C(=O)N1CCCN1CCOCC1 (stereo unspecified)	1	-1	12*	-10	2	-2	1
COC(=O)[C@]12C[C@H](CC(=O)N3CCN(C(=O)c4ccco4)CC3)C(=O)N(Cc3ccc(Cl)cc3Cl)C1=C[C@H](C1CCCC1)O[C@@H]2C	nt	nt	-3	nt	nt	nt	nt
N/C(=N\OC(=O)c1cccs1)c1cccc([N+](=O)[O-])c1	-8	1	11*	15	-1	2	6.5*
O=S1(=O)c2ccc(Br)cc2OC[C@@H](Cc2ccccc2)N1Cc1cn(CCC2OCCO2)nn1	nt	nt	-4	nt	nt	nt	nt
COC(=O)Cc1nnn2c1[C@@H](C)[C@@H](c1ccccc1Br)O[C@@H](C)C2	nt	nt	0	nt	nt	nt	nt
COc1cccc(/C=N/Nc2nnc(C)n2N)c1OCc1ccccc1Cl	-2	-2	16*	2	-4	0	1
CCCCOc1ccc(C(=O)NCCc2ccccc2)cc1	16	2	8.4*	2	1	8	13*
O=C(Oc1cncc(Cl)c1)c1ccco1	-4	-2	-2	-6	-1	nt	nt
COC(=O)[C@]12C[C@H](CC(=O)NCCCN3CCCC3=O)C(=O)N(Cc3ccco3)C1=C[C@H](COCc1ccccc1)O[C@@H]2C	nt	nt	-2	nt	nt	nt	nt
Cc1cccc(-c2cc3nc(C)cc(=O)n3[nH]2)c1	-1	-1	9.2*	nt	0	5	6.7*
CCOC(=O)Nc1ccc2c(c1)[C@@]1(CC(=O)N(CC(C)C)C1c1ccccc1)C(=O)N2C (stereo partly specified)	nt	nt	-2	nt	nt	nt	nt
Cc1nc2nc(C)c(NS(=O)(=O)c3ccc4c(c3)CCCC4)c(=O)n2[nH]1	0	2	8.9*	3	0	-2	3
Cc1ccc(NC(=O)CCC(=O)c2cccs2)c(O)c1	-1	-1	10*	-4	1	7	3
FC(F)(F)c1ccccc1Cc1c(-c2cccc(Cl)c2)nc2c3ccccc3ccn12	nt	nt	8.2*	nt	2	-4	1
Cc1cc(C)nc(NN=CC2=C(N3CCOCC3)/C(=C/c3ccc(Cl)cc3)CC2)n1	-6	-3	4	-6	-1	nt	nt

Screening data as filed in PubChem BioAssay.
